The subject of test [1] is CCRF-CEM. Description: Growth inhibitory activity against human lymphoblastic leukemia cells(CCRF-CEM). The test is classed as functional. The following applies: read-out: ID50 (the source's name). In short, it runs like this:
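Log-phase human lymphoblastic leukemia CCRF-CEM cells grown in suspension culture. Compounds dissolved in Me2SO, final growth medium contained 5% Me2SO. Test solutions kept at 0-4 °C, protected from light, homogeneity checked by HPLC before testing. ID50 reported in ng/mL.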

The species entered for test [2] is Mus musculus. Description: Male CDF1 hybrid treated mice out of seven which survived over 60 days after the treatment. Format: functional. In short, it runs like this:
(§1)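 Male CDF1 mice, seven per group, given 10^6 P388 cells ip on day 0. Drugs were given ip in 10% Me2SO-saline on days 1, 5 and 9, with solutions kept at 0-4 °C, protected from light and checked for homogeneity by HPLC. A range of doses was run and the optimal nontoxic dose reported. Read-outs were median survival time, percent increase in life span, and cures (over-60-day survivors, average of two experiments).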

Test [3] concerns P388. Description: Median survival time observed in P-388 cells infected male CDF1 hybrid mice after intraperitoneal administration at 1800 ug/kg optimal dose. The test is classed as functional, Mus musculus. In outline:
as §1

The subject of test [4] is P388. Description: Percent increase in life span observed in P-388 cells infected male CDF1 hybrid mice after intraperitoneal administration at 1800 ug/kg optimal dose. The test is classed as functional, Mus musculus. In short, it runs like this: as §1
Test [5] relates to P388. Description: Median survival time observed in P-388 cells infected male CDF1 hybrid mice after intraperitoneal administration at 1200 ug/kg optimal dose. The test is classed as functional, Mus musculus. In short, it runs like this: as §1
Test [6] relates to P388. Description: Percent increase in life span observed in P-388 cells infected male CDF1 hybrid mice after intraperitoneal administration at 1200 ug/kg optimal dose. Format: functional, Mus musculus. In outline:
as §1

Test [7] relates to P388. Description: Median survival time observed in P-388 cells infected male CDF1 hybrid mice after intraperitoneal administration at 600 ug/kg optimal dose. The test is classed as functional, Mus musculus. In short, it runs like this:
as §1

The test system of test [8] is P388. Description: Percent increase in life span observed in P-388 cells infected male CDF1 hybrid mice after intraperitoneal administration at 600 ug/kg optimal dose. Format: functional, Mus musculus. In short, it runs like this: as §1
Test [9] has as its system Nucleic Acid. Description: (§2) Melting temperature of DNA-drug complex minus melting temperature of purified calf-thymus DNA. Conditions: Bos taurus. Format: functional. In outline:
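Calf-thymus DNA, purified. ΔTm is the Tm of the DNA-drug complex minus the Tm of DNA alone. Medium was 0.01 M phosphate buffer, pH 7.0, with EDTA.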

The test system of test [10] is Nucleic Acid. The test is described as §2. The test is classed as functional. Conditions: Bos taurus. The source holds these as a separate data set.
Test [11] deals with P388. Description: Median survival time observed in P-388 cells infected male CDF1 hybrid mice after intraperitoneal administration at 900 ug/kg optimal dose. The test is classed as functional, Mus musculus. In short, it runs like this:
as §1

The test system of test [12] is P388. Description: Percent increase in life span observed in P-388 cells infected male CDF1 hybrid mice after intraperitoneal administration at 900 ug/kg optimal dose. Format: functional, Mus musculus. In outline: as §1

In brackets after ≈: the same amount, converted by molar mass.

As to `Cc1ccc(C(=O)N[C@@H]2C(=O)N[C@H](C(C)C)C(=O)N3CCC[C@H]3C(=O)N(C)CC(=O)N(C)[C@@H](C(C)C)C(=O)O[C@@H]2C)c2c1Oc1c(c(C(=O)N[C@@H]3C(=O)N[C@H](C(C)C)C(=O)N4CCC[C@H]4C(=O)N(C)CC(=O)N(C)[C@@H](C(C)C)C(=O)O[C@@H]3C)c3nc(-c4c(F)c(F)c(F)c(F)c4F)oc3c1C)N2`, the IC50 in test [1] amounted to 12.5 µg/mL (≈ 8.72 µM). Also, the Cures in [2] is 0. Besides, the MST in [3] was 19 days. Also, the ILS in [4] was found to be 72%.
With `Cc1ccc(C(=O)N[C@@H]2C(=O)N[C@H](C(C)C)C(=O)N3CCC[C@H]3C(=O)N(C)CC(=O)N(C)[C@@H](C(C)C)C(=O)O[C@@H]2C)c2c1Oc1c(c(C(=O)N[C@@H]3C(=O)N[C@H](C(C)C)C(=O)N4CCC[C@H]4C(=O)N(C)CC(=O)N(C)[C@@H](C(C)C)C(=O)O[C@@H]3C)c3nc(-c4ccccc4Cl)c(=O)oc3c1C)N2`, the IC50 in test [1] worked out at 1.8 µg/mL (≈ 1.28 µM). This compound yielded an MST in test [5] of 30 days. The compound further displayed an ILS in test [6] of 172%. In test [2], the Cures was determined as 1.
`Cc1ccc(C(=O)N[C@@H]2C(=O)N[C@H](C(C)C)C(=O)N3CCC[C@H]3C(=O)N(C)CC(=O)N(C)[C@@H](C(C)C)C(=O)O[C@@H]2C)c2c1Oc1c(c(C(=O)N[C@@H]3C(=O)N[C@H](C(C)C)C(=O)N4CCC[C@H]4C(=O)N(C)CC(=O)N(C)[C@@H](C(C)C)C(=O)O[C@@H]3C)c3nc(-c4c(F)c(F)c(F)c(F)c4F)c(=O)oc3c1C)N2`: in test [1], the IC50 was determined as 0.64 µg/mL (≈ 0.438 µM). In [2], this compound yielded a Cures of 1. In test [3], this compound returned an MST of 31.5 days. In addition, in [4], the ILS is 186%.
On to `Cc1ccc(C(=O)N[C@@H]2C(=O)N[C@H](C(C)C)C(=O)N3CCC[C@H]3C(=O)N(C)CC(=O)N(C)[C@@H](C(C)C)C(=O)O[C@@H]2C)c2c1Oc1c(c(C(=O)N[C@@H]3C(=O)N[C@H](C(C)C)C(=O)N4CCC[C@H]4C(=O)N(C)CC(=O)N(C)[C@@H](C(C)C)C(=O)O[C@@H]3C)c3nc(-c4cccc(Cl)c4)c(=O)oc3c1C)N2`, for which, in test [1], the IC50 came out at 1.6 µg/mL (≈ 1.14 µM). Also, the Cures in test [2] came to 0. The same compound yielded an MST in test [7] of 29 days. In test [8], this compound came in with an ILS of 164%.
On to `Cc1ccc(C(=O)N[C@@H]2C(=O)N[C@H](C(C)C)C(=O)N3CCC[C@H]3C(=O)N(C)CC(=O)N(C)[C@@H](C(C)C)C(=O)O[C@@H]2C)c2c1Oc1c(c(C(=O)N[C@@H]3C(=O)N[C@H](C(C)C)C(=O)N4CCC[C@H]4C(=O)N(C)CC(=O)N(C)[C@@H](C(C)C)C(=O)O[C@@H]3C)c3nc(-c4ccccc4)c(=O)oc3c1C)N2`, for which the IC50 in test [1] amounted to 0.44 µg/mL (≈ 0.321 µM). Further, the Cures in [2] is on record as 2. In addition, the MST in [7] came to 45 days. The same compound had an ILS in test [8] of 309%.
For `Cc1ccc(C(=O)N[C@@H]2C(=O)N[C@H](C(C)C)C(=O)N3CCC[C@H]3C(=O)N(C)CC(=O)N(C)[C@@H](C(C)C)C(=O)O[C@@H]2C)c2c1Oc1c(c(C(=O)N[C@@H]3C(=O)N[C@H](C(C)C)C(=O)N4CCC[C@H]4C(=O)N(C)CC(=O)N(C)[C@@H](C(C)C)C(=O)O[C@@H]3C)c3nc(-c4ccc(Cl)cc4Cl)c(=O)oc3c1C)N2`, the IC50 in [1] came out at 3.2 µg/mL (≈ 2.22 µM). Further, the MST in [5] was 28 days. Further, the ILS in test [6] turned out to be 155%. In addition, the Cures in [2] is given as 0.
As for `Cc1nc2c(C(=O)N[C@H]3C(=O)N[C@H](C(C)C)C(=O)N4CCC[C@H]4C(=O)N(C)CC(=O)N(C)[C@@H](C(C)C)C(=O)O[C@H]3C)c3c(c(C)c2o1)Oc1c(C)ccc(C(=O)N[C@@H]2C(=O)N[C@H](C(C)C)C(=O)N4CCC[C@H]4C(=O)N(C)CC(=O)N(C)[C@@H](C(C)C)C(=O)O[C@@H]2C)c1N3`, the ΔTm in test [9] came out at 0 °C.
With `Cc1c2oc3c(C)c(O)c(N)c(C(=O)N[C@H]4C(=O)N[C@@H](C(C)C)C(=O)N5CCC[C@H]5C(=O)N(C)CC(=O)N(C)[C@H](C(C)C)C(=O)O[C@H]4C)c3nc-2c(C(=O)N[C@@H]2C(=O)N[C@H](C(C)C)C(=O)N3CCC[C@@H]3C(=O)N(C)CC(=O)N(C)[C@@H](C(C)C)C(=O)O[C@@H]2C)cc1=O`, the ΔTm in [10] was 6.7 °C.
Regarding `Cc1ccc(C(=O)N[C@@H]2C(=O)N[C@H](C(C)C)C(=O)N3CCC[C@H]3C(=O)N(C)CC(=O)N(C)[C@@H](C(C)C)C(=O)O[C@@H]2C)c2c1Oc1c(c(C(=O)N[C@@H]3C(=O)N[C@H](C(C)C)C(=O)N4CCC[C@H]4C(=O)N(C)CC(=O)N(C)[C@@H](C(C)C)C(=O)O[C@@H]3C)c3nc(-c4ccccc4)oc3c1C)N2`, the IC50 in [1] amounted to 9 µg/mL (≈ 6.7 µM). The MST in test [11] worked out at 23 days. For the same compound, the Cures in test [2] was 0. Besides, the ILS in test [12] was determined as 109%.

In general, ILS refers to how much longer treated animals lived than controls. For orientation: ΔTm means the change in melting temperature against a reference sample.
